The source of these data is ChEMBL document CHEMBL4414599, “Selective Phenylimidazole-Based Inhibitors of the Mycobacterium tuberculosis Proteasome” (J Med Chem, 2019).

For data set [1], the target named is T1, Proteasome subunit beta type-8 (Homo sapiens, UniProt P28062).
T1 sequence (P28062 whole entry): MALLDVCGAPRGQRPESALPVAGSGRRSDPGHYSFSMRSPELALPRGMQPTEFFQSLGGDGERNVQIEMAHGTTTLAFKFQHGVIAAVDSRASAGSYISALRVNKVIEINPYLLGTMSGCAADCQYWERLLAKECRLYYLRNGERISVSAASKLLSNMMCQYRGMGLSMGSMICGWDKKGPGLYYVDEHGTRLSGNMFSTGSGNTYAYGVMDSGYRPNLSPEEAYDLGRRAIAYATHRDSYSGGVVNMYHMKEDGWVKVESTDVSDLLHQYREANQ
Description: Inhibition of human 20S proteasome subunit beta-5i using Ac-ANW-AMC as substrate and measured every 30 secs for 30 mins by microtiter plate assay. Conditions: for inhibition (INH): human, 0.5 h. An outline of the steps:
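Human immunoproteasome (i-20S) run in HEPES pH 7.5 buffer with EDTA and BSA, substrate Ac-ANW-AMC at 15 µM, 25 °C. Inhibitor given as a three-fold dilution series, DMSO under 0.5% final. Fluorescence 340/460 nm followed every 30 s for 30 min. IC50 fitted from rates against log inhibitor concentration; triplicate, at least three independent experiments.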

A short description of data set [2]: Solubility of the compound. Format: physicochemical.
The target in data set [3] is T2, Proteasome Macropain subunit MB1 (Homo sapiens, UniProt P28074).
T2 sequence (P28074 whole entry): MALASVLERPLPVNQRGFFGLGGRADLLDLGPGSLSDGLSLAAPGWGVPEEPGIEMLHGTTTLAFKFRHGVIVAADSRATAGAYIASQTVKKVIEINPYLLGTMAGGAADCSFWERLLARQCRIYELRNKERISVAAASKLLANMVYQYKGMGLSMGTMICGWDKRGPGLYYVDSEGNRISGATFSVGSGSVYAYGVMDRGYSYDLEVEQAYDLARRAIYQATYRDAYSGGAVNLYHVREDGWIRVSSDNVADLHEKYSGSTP
Description: Inhibition of human 20S proteasome beta-5c subunit using Suc-LLVY-AMC as substrate and measured every 30 secs for 30 mins by microtiter plate assay. To be noted: for inhibition (INH): human, 0.5 h. An outline of the steps: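 Human constitutive 20S, purchased, 0.8 nM in the enzyme solution. Buffer: 20 mM HEPES pH 7.5, 0.5 mM EDTA, 0.1 mg/mL BSA, 0.02% SDS. Suc-LLVY-AMC at 25 µM final, 25 °C, three-fold inhibitor dilutions. Fluorescence 340/460 nm read every 30 s for 30 min. IC50 from a log-concentration rate fit against negative and positive controls; triplicate, at least three independent experiments.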

What is called IC50 is the point on the concentration scale where inhibition reaches its midpoint. With `Cc1cc(C(=O)N[C@@H](CC(=O)N2CCCC[C@@H]2C)C(=O)N[C@@H](C)C(=O)NCc2ccc(F)cc2F)no1`, the half-maximal inhibitory concentration (IC50) in data set [1] was 0.026 µM; in data set [3], 1.41 µM. The “inhibition (INH)” value in data set [1] and in data set [3] was “Dose-dependent effect” each time. Moreover, in data set [2], the solubility result is on record as “Soluble”.

With `COc1ccccc1CNC(=O)[C@H](C)NC(=O)[C@H](CC(=O)N1CCC[C@@H]1c1ccccc1)NC(=O)c1cc(C)on1`, in data set [1], the IC50 is > 100 µM and the “inhibition (INH)” value is “Dose-dependent effect”. Further, in data set [3], the IC50 is > 100 µM and the “inhibition (INH)” value is listed as “Dose-dependent effect”.

On to `Cc1cc(C(=O)N[C@@H](CC(=O)N2CCC[C@@H]2c2ccccc2)C(=O)N[C@@H](C)C(=O)NCc2c(F)cccc2F)no1`, for which, in data set [1], the half-maximal inhibitory concentration (IC50) was 20.1 µM and the “inhibition (INH)” value is reported as “Dose-dependent effect”. In addition, in data set [3], the half-inhibitory concentration (IC50) is > 100 µM and the “inhibition (INH)” value is “Dose-dependent effect”.

Take `Cc1cc(C(=O)N[C@@H](CC(=O)N2CCC[C@@H]2c2ccccc2)C(=O)N[C@@H](C)C(=O)NCc2ccc(F)cc2F)no1`: in data set [1], the midpoint of inhibition, the IC50, lay at 7.89 µM and the “inhibition (INH)” value was “Dose-dependent effect”. In data set [3], the IC50 was > 100 µM and the “inhibition (INH)” value is “Dose-dependent effect”.

In the case of `Cc1cc(C(=O)N[C@@H](CC(=O)N2CCC[C@@H]2c2ccccc2)C(=O)N[C@@H](C)c2ncc(-c3ccccc3F)[nH]2)no1`, the IC50 in data set [1] and in data set [3] was > 100 µM each time.

With `Cc1cc(C(=O)N[C@@H](CC(=O)N2CCC[C@@H]2c2ccccc2)C(=O)N[C@@H](C)c2ncc(-c3ccccc3)[nH]2)no1`, the IC50 in data set [1] and in data set [3] was > 100 µM throughout.

Turning to `Cc1cc(C(=O)N[C@@H](CC(=O)N2CCC[C@@H]2c2ccccc2)C(=O)N[C@@H](C)c2ncc(-c3ccc(F)cc3F)[nH]2)no1`, the IC50 in data set [1] and in data set [3] was > 100 µM in each case.
